A selection: hits, their analogues and other compounds. The true share with any hit is near 1%.
Xi reactivation: reactivates the inactive X chromosome in mouse fibroblasts; XiGFP mouse fibroblasts, % GFP-positive cells imaging, 3 d; cells co-treated with 5-aza-dC sensitizer; scaled so ellipticine positive control = 100%; activation, % at 7.58 µM; hit rate 0.055% among 360,000; AID 743238;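 active = mean normalized replicate activation at least 10% and every replicate at or above 10%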
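System: 68-5-11 XiGFP fibroblast line | Buffer or medium: DMEM containing 5-aza-dC | Compound: Single point | Times: Compounds 3 days, fix/stain 15 min at room temperature | Benchmarks: Positive control ellipticine, 6 µM final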
INS-1E GSIS act: GLuc luminescence reporter in INS-1E cells, primary screen for activators of glucose-dependent secretion of insulin. AID 743287. activation, % at 16.6 µM. hit rate 0.61% among 370,000. INS-1E GLuc reporter insulin secretion, 2-3 h;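 active = lowest replicate activation of at least 40%, so every replicate reaches that level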
FXN GAA850 act: frataxin GAA850 promoter activation; HEK293 lucGAA850 FXN promoter luciferase reporter, 24 h; percent of 10 µM SAHA response; activation, % at 6 µM; hit rate 0.56% among 360,000;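 active = activation above the average of all compounds screened plus 3 SD, cutoff fixed separately per campaign, cut at about 7.5% in these data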
CaV13 ICDI inh: Primary screen for inhibitors of IQ motif and Ca2+-dependent inactivation inhibitor domain binding in CACNA1D, Förster resonance energy transfer in living cells, … | HEK cells, CFP/YFP FRET ICDI-IQ, plate reader, 10 min; percent FRET-ratio fall versus neutral wells | inhibition, % at 12.3 µM | hit rate 0.098% among 340,000 | AID 743397;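 active = mean replicate inhibition of at least 30% and at least 1% of replicates passing that level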
GAA30 FXN cntr: GAA30 FXN promoter activation counter-screen | activation, % at 6 µM | hit rate 66% among 1,900 | HEK293 lucGAA30 FXN promoter luciferase, 24 h; DMSO = 0%, 5 µM ipriflavone = 100% | AID 588350 | shares compounds with FXN GAA850 act;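 active = mean activation above the mean of solvent-only control wells plus 3 SD, cut at about 22% in these data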;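 also: counterscreen of GAA850 promoter hits where activity marks nonselective or luminescence artifacts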
FXN GAA850 conf: GAA850 FXN promoter activation confirmation. HEK293 lucGAA850 FXN promoter luciferase reporter, 24 h; 100% = activation by SAHA. activation, % at 6 µM. hit rate 86% among 1,900. shares compounds with FXN GAA850 act. AID 588351;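 active = mean activation above a set limit taken from the primary screen, cut at about 8% in these data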
A number is an active result; . = inactive; / = no result shown.

SMILES	Xi reactivation	INS-1E GSIS act	FXN GAA850 act	CaV13 ICDI inh	GAA30 FXN cntr	FXN GAA850 conf
CCN1CCc2c(sc(NC(=O)Cc3ccccc3)c2C(N)=O)C1	.	/	.	.	/	/
NC(=S)N/N=C/c1cn(-c2ccccc2)nc1-c1cccnc1	.	.	7.8	.	63	19
Cc1cccc2nc(COc3ccc4ccccc4c3Br)cn12	.	.	12	.	134	48
C=CCNC(=O)c1c(Br)cnn1-c1ccc(C)cc1	.	.	8.2	.	105	33
O=C(C#Cc1ccccc1)c1ccco1	.	.	12.5	.	.	.
CN(C)C(CNC(=O)CSc1nc2sc3c(c2c(=O)n1C)CCCC3)c1ccccc1 (configuration not stated)	.	/	7.9	.	.	7.6
CCCN1C(=O)S/C(=C\c2ccc(N3CCOCC3)o2)C1=O	.	.	9.8	.	95	29
CC(=O)Nc1c(-c2ccccc2)nc2ccc(Cl)cn12	.	/	.	.	/	/
CCCNC(=O)c1oc2ccc3c(c2c1C)C(=O)CC(C)(C)O3	/	/	7.9	.	107	36
Cc1cccc(N2C(=O)N3[C@H](c4ccc(Br)cc4)[C@@H]4C(=O)N(C(C)(C)C)C(=O)[C@@H]4[C@]3(Cc3ccc(Cl)cc3)C2=O)c1	.	.	10	.	.	17
CCCN1C[C@@H](C)[C@H](OC)CN(C)C(=O)c2cc(NC(=O)c3cccc(F)c3)ccc2OC[C@H]1C	.	.	/	/	/	/
Cc1cc2cc3c(C)cc(=O)oc3c(C)c2o1	.	.	.	.	/	/
CCC(=O)NC[C@H]1[C@@H](c2ccc(-c3cccc(F)c3)cc2)[C@@H](CO)N1C(=O)CC	.	.	/	/	/	/
Cc1ccc(S(=O)(=O)Nc2ccc3c(c2)C(=O)N([C@H](C)CO)C[C@@H](C)[C@H](CN(C)C(=O)NC2CCCCC2)OCCCC[C@@H](C)O3)cc1	.	.	/	/	/	/
Cc1ccc(-c2nc(Cl)nc3ccccc23)cc1	.	.	.	.	/	/
COc1cc(/C=C/c2ccc3cccc(O)c3n2)cc(Cl)c1OC	.	.	13	.	.	.
Fc1ccc(-c2cn3cc(C(F)(F)F)cc(Cl)c3n2)cc1	/	/	8.8	.	97	35
CC(NC(=O)c1cc(S(=O)(=O)N(C)C)ccc1N1CCCC1)C1CC2CCC1C2 (configuration not stated)	.	.	11	.	31	13
C[C@@H](NC(=O)C[C@@H]1C[C@H]2c3cc(NC(=O)C4CCC4)ccc3O[C@H]2[C@H](CO)O1)c1ccccc1	.	.	/	/	/	/
Cc1cccn2c(=O)c3cc(C(=O)NCCc4ccccc4)c(=N)n(Cc4ccco4)c3nc12	.	.	.	.	/	/
Cc1noc(C)c1NC(=O)Nc1ccc2c(c1)CC(=O)N([C@H](C)CO)C[C@@H](C)[C@H](CN(C)C(=O)Nc1c(C)noc1C)O2	.	.	/	/	/	/
Cc1c(C(=O)Nc2ccccc2)csc1-c1ccccc1	.	.	8.5	.	112.5	28.6
COc1ccc(/C=C2\COc3ccccc3C2=O)cc1OC	.	.	.	.	/	/
Fc1cccc(-n2cc(-c3ccccc3)c3c(=S)nc[nH]c32)c1	.	.	7.9	.	.	18.5
C[C@H](CO)N1C[C@H](C)[C@H](CN(C)S(=O)(=O)c2ccc(C#N)cc2)Oc2ncc(/C=C/c3ccccc3)cc2C1=O	.	.	/	/	/	/
SMILES	Xi reactivation	INS-1E GSIS act	FXN GAA850 act	CaV13 ICDI inh	GAA30 FXN cntr	FXN GAA850 conf
CN(C)CCn1c(=O)n(-c2cccc(Cl)c2)c(=O)c2c3c(sc21)CCCCC3	.	.	13	.	22	13
CC(=O)N(C)C[C@H]1Oc2ncc(/C=C/c3ccccc3)cc2C(=O)N([C@H](C)CO)C[C@@H]1C	.	.	/	/	/	/
Cc1cccc(C(=O)OCC(=O)NCc2cccs2)c1	.	.	.	.	/	/
NC(=O)[C@@H]1CCCN1C(=O)c1ccc2oc(CCc3ccccc3)nc2c1	.	.	7.8	.	74	31
CCOC(=O)c1sc(NC(=O)CCN2CCCCCC2)c(C(=O)OCC)c1C	.	.	10	.	.	.
O=C(c1ccncc1)N1CC[C@H]2[C@H](CO)Nc3ccc(-c4ccccc4)cc3[C@H]21	.	.	/	/	/	/
O=C(NCc1ccccn1)Nc1ccc(Cl)cc1Cl	.	.	.	.	/	/
CC(NC(=O)/C(C#N)=C/c1ccc([N+](=O)[O-])o1)c1ccccc1 (configuration not stated)	43	.	10	.	.	8.5
Cc1ccccc1-c1ccc(C(=O)Nc2cccc(F)c2)o1	.	.	7.7	.	57.3	17.3
COCc1nc2oc3ccc(F)cc3c(=O)c2cc1C(=O)OC	.	.	.	.	/	/
COc1ccc(S(=O)(=O)N[C@H]2C=C[C@@H](CC(=O)N3CCN(c4ccccc4)CC3)O[C@H]2CO)cc1	.	.	/	/	/	/
Cc1ccc(Nc2ncccc2C(=O)O)cc1C	.	/	.	.	/	/
O=C(O)c1ccc(CSc2nnnn2-c2ccc(F)cc2)cc1	.	.	.	.	/	/
Oc1ccc(-c2csc(Nc3ncccn3)n2)cc1O	.	.	15.8	.	107.9	45.1
N#Cc1ccc(Oc2ccc(-c3cnc4ccccc4n3)cc2)cc1C#N	.	.	.	.	/	/
CCCCn1c(/C=C/c2ccco2)nc2ccccc21	.	.	.	.	/	/
Cc1ccc2nc(-c3ccc(O)c(O)c3)cn2c1	.	.	10	.	122	49
C=CCNc1nc(Cl)nc(Nc2ccc(OC)cc2)n1	/	65	8.1	.	64	25
CCN(CC)CCNC(=O)c1cc2c(-c3ccc(Cl)cc3)nn(C)c2s1	.	.	.	.	/	/
CCOC(=O)N/N=C/c1c(C)nn(-c2ccccc2Cl)c1Cl	.	.	8.2	.	93	34
COc1ccc(-c2nnn(CC(=O)NCc3ccccc3)n2)cc1OC	/	/	.	.	/	/
O=C1COc2ccc(C(=O)CCl)cc2N1	.	.	9.8	.	202	.
CCOc1ccc(OCc2cccc(C(=O)N3CCCCCC3)c2)cc1	.	.	7.8	.	105	35
CCN1[C@@H]2c3ccc(C4=CCCCC4)c(=O)n3C[C@H]1[C@H](CO)[C@H]2C(=O)N1CCc2ccccc2C1	.	.	/	/	/	/

Screening data: PubChem BioAssay, several laboratories
